The record followed here is article PMC6684259 (Current biology : CB, 2019).

Structures are written as SMILES.

Experiment [1] concerns the target T1, Eg5 (kinesin-5) (Xenopus laevis, UniProt P28025).
T1 sequence (P28025 1-368): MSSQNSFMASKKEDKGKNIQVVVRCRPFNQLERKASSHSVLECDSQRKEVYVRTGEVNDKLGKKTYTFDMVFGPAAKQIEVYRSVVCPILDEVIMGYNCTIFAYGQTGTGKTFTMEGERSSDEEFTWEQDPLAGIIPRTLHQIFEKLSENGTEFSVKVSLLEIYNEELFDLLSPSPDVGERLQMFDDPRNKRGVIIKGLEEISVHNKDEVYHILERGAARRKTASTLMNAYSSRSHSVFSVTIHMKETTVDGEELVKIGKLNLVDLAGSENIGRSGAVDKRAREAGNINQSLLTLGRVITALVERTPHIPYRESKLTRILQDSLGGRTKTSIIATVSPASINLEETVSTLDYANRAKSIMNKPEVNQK
Description: microtubule shrinkage assay with purified Eg5M in AMPPNP. Type of experiment: biochemical.

Experiment [2] concerns the target T1, Eg5 (kinesin-5). Description: microtubule shrinkage assay with purified Eg5M plus inhibitor. Type of experiment: biochemical. The method, boiled down:
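Shrinkage run in BRB80 with oxygen scavenger and 0.2 mg/mL casein. Microtubules are grown from Cy5/biotin GMPCPP seeds with TMR-labeled bovine brain tubulin, 5 mM Mg-ATP and 2 mM Mg-GTP, ±His-purified motor (E. coli-expressed), for 20 min at 37°C. Catastrophe is triggered by flowing in 22°C tubulin-free buffer holding the same motor concentration. Shrinkage velocities come from tracked ends imaged on stage.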

With `Nc1ncnc2c1ncn2[C@@H]1O[C@H](CO[P@](=O)(O)O[P@](=O)(O)NP(=O)(O)O)[C@@H](O)[C@H]1O` [AMPPNP], the “microtubule shrinkage assay with purified Eg5M in AMPPNP (TIRF)” value at Eg5 (kinesin-5) [1] came to 0.5 nm/s.

With `CC(C)(C)c1ccc2cc(C#N)c(C#N)cc2c1` [BRD9876], the “microtubule shrinkage assay with purified Eg5M plus inhibitor (TIRF)” value at Eg5 (kinesin-5) [2] worked out at 0.2 nm/s.
